The nature of test [1]: hit retest on RPL19A-GFP reporter strain – cell-based, S. cerevisiae, flow cytometry, cherry picks, mother/daughter gates, confirmation (AID 2270;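 active means GFP response below 50% of the DMSO control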). To be noted: 3 h, at 10 µM, stronger effect = lower value, 100 = same GFP as DMSO wells.
Test [2] can be described thus: yeast TOR pathway reporter LAP4-GFP change – cell-based, cherry picks, flow cytometry, mother/daughter gates, confirmation (AID 2271;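 active means GFP response above 150% of the DMSO control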;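 further: ratio of sample to DMSO plate mean so 100% equals DMSO level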). The settings on record: S. cerevisiae LAP4-GFP strain, 3 h, at 10 µM, stronger effect = higher value, 100 means same as DMSO control. The method, boiled down:
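material = Alexa 633-stained baker's yeast GFP-fusion strain | amount = 0.2 OD600 cells | schedule = 30 °C, 3 h compound incubation, rotating | signal = GFP by flow cytometry | measure = per-gate (all, mother, daughter) GFP response vs DMSO | controls = positive rapamycin (400 ng/mL), negative DMSO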

Test [3] can be described thus: TOR pathway reporter MEP2-GFP, retest of hits – S. cerevisiae, flow cytometry GFP, cherry picks, confirmation (AID 2272;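 active means GFP response above 150% of the DMSO control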;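 further: ratio of well signal to plate DMSO mean so 100% equals DMSO level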). To be noted: S. cerevisiae MEP2-GFP strain, 3 h, at 10 µM, stronger effect = higher value. (In general: Flow cytometry measures light scatter and fluorescence of single cells or particles in a stream.)
Test [4] is described as follows: yeast AGP1-GFP fluorescence change, single-dose – cell-based, flow cytometry, S. cerevisiae, cherry picks, confirmation (AID 2273).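 Further: median GFP channel fluorescence over the whole cell population gate.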 To be noted: S. cerevisiae AGP1-GFP strain, 3 h, at 10 µM.
Test [5] in a line: TOR pathway CIT2 reporter hit retest – S. cerevisiae, GFP fusion, cherry picks, mother/daughter gates, confirmation (AID 2274). The settings on record: S. cerevisiae CIT2-GFP strain, flow cytometry, 3 h, at 10 µM, stronger effect = higher value.
[6] abbreviates: measured here: daughter cell gate.
[7] abbreviates: measured here: mother cell gate.
[8] abbreviates: measured here: daughter cell gate response.
Where [9] appears, read: measured here: mother cell gate response.

Active and inactive are the calls of the source.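 How the source made its calls, unless noted: active means GFP response above 150% of the DMSO level; inconclusive means fewer than 70 events counted for a yeast strain; inactive means the rest.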

For `O=C(NCc1ccc2c(c1)OCO2)c1nc(S(=O)(=O)Cc2ccccc2F)ncc1Cl`, the GFP response vs DMSO in test [1] is 99.1% (inactive); in test [1] (setting [6]), 99.3%; in test [1] (setting [7]) it was 97.8%; in test [3], 103% (inactive). Also, the GFP response relative to DMSO in test [2] was 101% (inactive); in test [2] (setting [8]) it was 104%; in test [2] (setting [9]), 102%. The GFP response, % of DMSO in test [4] is 100% (inactive); in test [5], 94.4% (inactive); in test [5] (setting [6]), 94%; in test [5] (setting [7]) it was 96%.
As for `COc1ccc(Cl)cc1C(Nc1cccnc1)c1ccc2cccnc2c1O` (centres undefined), the GFP response vs DMSO in test [1] is 97% (inactive); in test [1] (setting [6]), 98.8%; in test [1] (setting [7]) it was 95.2%; in test [3], 116% (inactive). In addition, the GFP response relative to DMSO is 121% (inactive) in test [2], 109% in test [2] (setting [8]) and 127% in test [2] (setting [9]). Also, the GFP response, % of DMSO in test [4] was 97.1% (inactive); in test [5] it was 109% (inactive); in test [5] (setting [6]) it was 115%; in test [5] (setting [7]), 101%.
Regarding `O=C(OCC(=O)N1CCN(C(=O)c2ccco2)CC1)c1cc(-c2ccc(Cl)c(Cl)c2Cl)nc2ccccc12`, the GFP response vs DMSO in test [1] is 90.1% (inactive); in test [1] (setting [6]), 89.1%; in test [1] (setting [7]), 89%; in test [3] it was 117% (inactive). Besides, the GFP response relative to DMSO in test [2] is 97.9% (inactive); in test [2] (setting [8]) it was 99.2%; in test [2] (setting [9]), 104%. The GFP response, % of DMSO was 116% (inactive) in test [4], 115% (inactive) in test [5], 105% in test [5] (setting [6]) and 107% in test [5] (setting [7]).
With `CCC(=O)Oc1oc(-c2ccccc2)nc1C=Nc1ccccc1OC`, the GFP response vs DMSO in test [1] was 102% (inactive); in test [1] (setting [6]), 102%; in test [1] (setting [7]), 102%; in test [3], 95.2% (inactive). The GFP response relative to DMSO was 105% (inactive) in test [2], 94.4% in test [2] (setting [8]) and 108% in test [2] (setting [9]). For the same molecule, the GFP response, % of DMSO in test [4] is 95.5% (inactive); in test [5], 90.3% (inactive); in test [5] (setting [6]), 86.9%; in test [5] (setting [7]) it was 92.6%.
On to `O=C(c1ccc([N+](=O)[O-])o1)N1CCN(c2nc3c(F)cc(F)cc3s2)CC1`, for which the GFP response vs DMSO in test [1] was 80.1% (inactive); in test [1] (setting [6]), 78%; in test [1] (setting [7]), 67.5%; in test [3], 197% (active). Further, the GFP response relative to DMSO is 250% (active) in test [2], 169% in test [2] (setting [8]) and 232% in test [2] (setting [9]). Further, the GFP response, % of DMSO in test [4] is 102% (inactive); in test [5], 142% (inactive); in test [5] (setting [6]), 108%; in test [5] (setting [7]), 121%.
In the case of `COc1ccc(-c2nc3cc(C)ccn3c2NCC2CCCO2)cc1OC` (centres undefined), the GFP response vs DMSO in test [1] was 94.8% (inactive); in test [1] (setting [6]), 96.4%; in test [1] (setting [7]), 93.4%; in test [3] it was 99% (inactive). In addition, the GFP response relative to DMSO was 97% (inactive) in test [2], 94.2% in test [2] (setting [8]) and 96.2% in test [2] (setting [9]). For the same molecule, the GFP response, % of DMSO in test [4] was 104% (inactive); in test [5] it was 100% (inactive); in test [5] (setting [6]), 101%; in test [5] (setting [7]) it was 99.3%.
Consider `O=[N+]([O-])c1ccc(N2N=C(c3ccco3)CC2c2ccccc2)cc1` (centres undefined), for which the GFP response vs DMSO in test [1] was 104% (inactive); in test [1] (setting [6]), 104%; in test [1] (setting [7]), 97.7%; in test [3], 131% (inactive). Moreover, the GFP response relative to DMSO is 107% (inactive) in test [2], 104% in test [2] (setting [8]) and 108% in test [2] (setting [9]). For the same molecule, the GFP response, % of DMSO was 99.8% (inactive) in test [4], 105% (inactive) in test [5], 105% in test [5] (setting [6]) and 103% in test [5] (setting [7]).
As to `Cc1ccc(C(=O)Oc2oc(-c3ccccc3)nc2C=Nc2ccc(N(C)C)cc2)cc1`, the GFP response vs DMSO is 98.2% (inactive) in test [1], 99.4% in test [1] (setting [6]), 98.8% in test [1] (setting [7]) and 105% (inactive) in test [3]. Besides, the GFP response relative to DMSO in test [2] is 94.9% (inactive); in test [2] (setting [8]) it was 98.2%; in test [2] (setting [9]), 93%. The GFP response, % of DMSO in test [4] is 101% (inactive); in test [5] it was 113% (inactive); in test [5] (setting [6]), 114%; in test [5] (setting [7]) it was 114%.
In the case of `Cc1cc(C)n(C(=O)/C(C#N)=N\Nc2ccccc2[N+](=O)[O-])n1`, the GFP response vs DMSO in test [1] is 91.7% (inactive); in test [1] (setting [6]), 71.4%; in test [1] (setting [7]), 88.6%; in test [3], 163% (inactive). Besides, the GFP response relative to DMSO in test [2] is 138% (inactive); in test [2] (setting [8]) it was 98.7%; in test [2] (setting [9]) it was 154%. Further, the GFP response, % of DMSO in test [4] is 123% (inactive); in test [5] it was 102% (inactive); in test [5] (setting [6]), 73.6%; in test [5] (setting [7]), 105%.
Consider `O=C1c2ccsc2SCCN1Cc1cccc(F)c1`, for which the GFP response vs DMSO was 96% (inactive) in test [1], 95.7% in test [1] (setting [6]), 96.8% in test [1] (setting [7]) and 92.6% (inactive) in test [3]. Also, the GFP response relative to DMSO in test [2] is 103% (inactive); in test [2] (setting [8]) it was 102%; in test [2] (setting [9]) it was 104%. The GFP response, % of DMSO in test [4] is 89.9% (inactive); in test [5] it was 87.2% (inactive); in test [5] (setting [6]), 90.2%; in test [5] (setting [7]), 84.6%.
For `O=C(COc1ccc(OCc2ccccc2)cc1)NN=C1CCCC1`, the GFP response vs DMSO in test [1] was 98% (inactive); in test [1] (setting [6]), 98.4%; in test [1] (setting [7]) it was 97.1%; in test [3], 103% (inactive). Moreover, the GFP response relative to DMSO in test [2] is 107% (inactive); in test [2] (setting [8]), 104%; in test [2] (setting [9]) it was 109%. Also, the GFP response, % of DMSO in test [4] is 99.5% (inactive); in test [5], 100% (inactive); in test [5] (setting [6]) it was 101%; in test [5] (setting [7]), 99.3%.
With `O=C1c2ccsc2SCCN1Cc1ccccc1`, the GFP response vs DMSO in test [1] is 93.8% (inactive); in test [1] (setting [6]), 92.9%; in test [1] (setting [7]), 94.8%; in test [3] it was 94.1% (inactive). In addition, the GFP response relative to DMSO is 112% (inactive) in test [2], 109% in test [2] (setting [8]) and 114% in test [2] (setting [9]). Besides, the GFP response, % of DMSO was 101% (inactive) in test [4], 92.6% (inactive) in test [5], 91.7% in test [5] (setting [6]) and 90.2% in test [5] (setting [7]).
Take `Clc1ccc(Nc2ncnc3ccc(Br)cc23)cc1`: the GFP response vs DMSO in test [1] is 98.4% (inactive); in test [1] (setting [6]) it was 89.5%; in test [1] (setting [7]) it was 99%; in test [3], 95.4% (inactive). Moreover, the GFP response relative to DMSO in test [2] is 122% (inactive); in test [2] (setting [8]) it was 102%; in test [2] (setting [9]) it was 124%. The GFP response, % of DMSO in test [4] is 86.2% (inactive); in test [5] it was 86.3% (inactive); in test [5] (setting [6]), 83.5%; in test [5] (setting [7]) it was 84%.
Consider `CNC(=O)/C(C#N)=C/c1c(N2CCCCCC2)nc2ccccn2c1=O`, for which the GFP response vs DMSO in test [1] is 98.7% (inactive); in test [1] (setting [6]), 100%; in test [1] (setting [7]) it was 98.2%; in test [3], 112% (inactive). The GFP response relative to DMSO in test [2] is 104% (inactive); in test [2] (setting [8]) it was 104%; in test [2] (setting [9]) it was 106%. For the same molecule, the GFP response, % of DMSO in test [4] is 98.6% (inactive); in test [5], 108% (inactive); in test [5] (setting [6]), 110%; in test [5] (setting [7]) it was 108%.

The record behind these values is PubChem BioAssay.
